# Reference: ChEMBL document CHEMBL3259637, “Synthesis and antiproliferative effect of novel 4-thiazolidinone-, pyridine- and piperazine-based conjugates on human leukemic cells” (Eur J Med Chem, 2014)
# The source made the active and inactive calls. No cut-off for these calls is given here.
# Key:
# [1] = Antiproliferative activity against human NALM6 cells after 48 to 72 hrs by trypan blue dye exclusion assay and MTT assay; format: functional, cell-based; details: NALM-6
# Jurkat = assay: Antiproliferative activity against human Jurkat cells after 48 to 72 hrs by trypan blue dye exclusion assay and MTT assay; format: functional, cell-based
# K562 = assay: Antiproliferative activity against human K562 cells after 48 to 72 hrs by trypan blue dye exclusion assay and MTT assay; format: functional, cell-based
# [2] = Cell cycle arrest in human NALM6 cells assessed as change in cell cycle distribution after 48 hrs by propidium iodide staining based flow cytometry; format: functional; details: NALM-6
# How it was run: (§1)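 Nalm6 cells (about 0.75 × 10⁵ cells/ml) were treated at 5, 10 and 20 µM for 48 h, with a DMSO vehicle control. Cells were PBS-washed, treated with RNase (50 µg/ml), stained with propidium iodide and analysed by flow cytometry (488 nm excitation, 560/670 emission). At least 10,000 cells per sample; subG1, G1, S and G2/M fractions scored. Two independent experiments.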
# [3] = Cell cycle arrest in human NALM6 cells assessed as accumulation at subG1 phase at 20 uM after 48 hrs by propidium iodide staining based flow cytometry; format: functional; details: NALM-6; how it was run: as §1
# [4] = Cell cycle arrest in human NALM6 cells assessed as change in cell cycle distribution at 5 to 10 uM after 48 hrs by propidium iodide staining based flow cytometry; format: functional; details: NALM-6; how it was run: as §1
# NALM-6 = assay: Induction of cell death in human NALM6 cells assessed as mitochondrial membrane potential depolarization after 48 hrs by JC1 staining based flow cytometry; format: functional
# How it was run: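 Nalm6 cells were exposed to 5, 10 and 20 µM for 48 h, then loaded with JC-1 (0.5 µM) at 37°C for 30 min and PBS-washed. Flow cytometry used 488 nm excitation, reading emission at 530/630 and 580/610 nm on 10,000 cells. The ratio of red to green fluorescent cells was reported. 2,4-DNP was the positive control and DMSO the vehicle control.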
# [5] = Cell cycle arrest in human NALM6 cells assessed as accumulation at G2/M phase at 20 uM after 48 hrs by propidium iodide staining based flow cytometry; format: functional; details: NALM-6; how it was run: as §1
SMILES,IC50 [1],IC50 (Jurkat),IC50 (K562),Activity [2],Activity [3],Activity [4],Activity (NALM-6),Activity [5]
COC(=O)c1ccc(C2SCC(=O)N2c2ccc(N3CCN(Cc4cccc(C)c4)CC3)cn2)c(OC)c1 (stereo not given),27.3 µM,> 100 µM,> 100 µM,–,–,–,–,–
COC(=O)c1ccc(C2SCC(=O)N2c2ccc(N3CCN(S(=O)(=O)c4ccccc4)CC3)cn2)c(OC)c1 (stereo not given),48.4 µM,52.9 µM,65.6 µM,–,–,–,–,–
COC(=O)c1ccc(C2SCC(=O)N2c2ccc(N3CCN(S(=O)(=O)c4ccc(OC)cc4)CC3)cn2)c(OC)c1 (stereo not given),29.4 µM,45.2 µM,54.5 µM,–,–,–,–,–
COC(=O)c1ccc(C2SCC(=O)N2c2ccc(N3CCN(S(=O)(=O)c4c(C)cc(C)cc4C)CC3)cn2)c(OC)c1 (stereo not given),> 100 µM,> 100 µM,53.5 µM,–,–,–,–,–
COC(=O)c1ccc(C2SCC(=O)N2c2ccc(N3CCN(S(=O)(=O)c4ccc(F)cc4)CC3)cn2)c(OC)c1 (stereo not given),> 100 µM,78.3 µM,> 100 µM,–,–,–,–,–
COC(=O)c1ccc(C2SCC(=O)N2c2ccc(N3CCN(Cc4cc(OC)c(OC)c(OC)c4)CC3)cn2)c(OC)c1 (stereo not given),> 100 µM,41 µM,> 100 µM,–,–,–,–,–
CC(=O)O[C@H]1C(=O)[C@@]2(C)[C@H]([C@H](OC(=O)c3ccccc3)[C@]3(O)C[C@H](OC(=O)[C@H](O)[C@@H](NC(=O)c4ccccc4)c4ccccc4)C(C)=C1C3(C)C)[C@]1(OC(C)=O)CO[C@@H]1C[C@@H]2O [PACLITAXEL],0.0041 µM,0.0045 µM,–,–,–,–,–,–
COC(=O)c1ccc(C2SCC(=O)N2c2ccc(N3CCN(Cc4ccc(Cl)c(Cl)c4)CC3)cn2)c(OC)c1 (stereo not given),> 100 µM,61 µM,> 100 µM,–,–,–,–,–
COC(=O)c1ccc(C2SCC(=O)N2c2ccc(N3CCN(S(=O)(=O)c4ccc([N+](=O)[O-])cc4)CC3)cn2)c(OC)c1 (stereo not given),> 100 µM,54 µM,65.2 µM,–,–,–,–,–
COC(=O)c1ccc(C2SCC(=O)N2c2ccc(N3CCN(S(=O)(=O)c4cc(Cl)ccc4Cl)CC3)cn2)c(OC)c1 (stereo not given),27.4 µM,> 100 µM,> 100 µM,–,–,–,–,–
COC(=O)c1ccc(C2SCC(=O)N2c2ccc(N3CCNCC3)cn2)c(OC)c1 (stereo not given),9.71 µM,19.3 µM,15.2 µM,Dose-dependent effect,Active,Active,Dose-dependent effect,Active
COC(=O)c1ccc(C2SCC(=O)N2c2ccc(N3CCN(Cc4cccc([N+](=O)[O-])c4)CC3)cn2)c(OC)c1 (stereo not given),> 100 µM,37.4 µM,68.7 µM,–,–,–,–,–
